Assay results taken from ChEMBL document CHEMBL1145839, “N-(3-acyloxy-2-benzylpropyl)-N'-[4-(methylsulfonylamino)benzyl]thiourea analogues: novel potent and high affinity antagonists and partial antagonists of the vanilloid receptor” (J Med Chem, 2003).
Activity calls are given as the source filed them. The calls are words filed in the database; no cut-off is given here.

Key:
[1] = target: T1, Transient receptor potential cation channel subfamily V member 1 (Rattus norvegicus, UniProt O35433); experiment: In vitro binding affinity towards Rat Vanilloid receptor 1 (VR1) by [3H]RTX displacement.
Outline: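 Rat VR1 stably expressed in tet-off CHO cells; cells grown without antibiotic for 48 h, trypsin-harvested, pelleted and stored at -20 °C. About 5×10^5 cells incubated with 50-100 pM [3H]RTX plus competitor in DPBS (Ca2+/Mg2+) with 0.25 mg/mL BSA, 60 min at 37 °C. Nonspecific binding taken with 100 nM unlabeled RTX.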

[2] = target: T1, Transient receptor potential cation channel subfamily V member 1; experiment: Inhibition of capsaicin-induced [Ca2+] uptake by Rat Vanilloid receptor 1 (VR1) expressing CHO cells; assay type: cell-based
[3] = target: T1, Transient receptor potential cation channel subfamily V member 1; experiment: (§1) In vitro [Ca2+] influx relative to capsaicin by Rat Vanilloid receptor (VR1) expressing CHO cells; assay type: functional, cell-based
[4] = target: Transient receptor potential cation channel subfamily V member 1 (Rattus norvegicus) (UniProt O35433); settings: CHO
[5] = target: Transient receptor potential cation channel subfamily V member 1 (Rattus norvegicus) (UniProt O35433); experiment: Inhibition of capsaicin-induced [Ca2+] uptake by Rat Vanilloid receptor 1 (VR1) expressing CHO cells (ineffective); assay type: functional, cell-based
[6] = target: Transient receptor potential cation channel subfamily V member 1 (Rattus norvegicus) (UniProt O35433); experiment: as §1; assay type: functional, cell-based; settings: concentration not given here
[7] = target: T1, Transient receptor potential cation channel subfamily V member 1; experiment: In vitro binding to Rat Vanilloid receptor 1 (VR1) expressing CHO cells compared to capsaicin; assay type: cell-based
Outline: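 Tet-off CHO cells stably expressing rat VR1, induced by 48 h culture without tetracycline, harvested with trypsin/EDTA, pelleted and stored at -20 °C. About 5×10^5 cells per tube incubated 60 min at 37 °C with 50-100 pM [3H]RTX, a range of competitor concentrations and 0.25 mg/mL BSA in DPBS with Ca2+/Mg2+. Nonspecific binding measured with 100 nM unlabeled RTX. α-glycoprotein added after incubation, membranes pelleted, scintillation counting. Ki from Hill fit; at least three experiments.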

[8] = target: Transient receptor potential cation channel subfamily V member 1 (Rattus norvegicus) (UniProt O35433); experiment: Displacement of [3H]RTX binding to Rat Vanilloid receptor 1 (VR1) at 10 uM

T1 sequence (O35433 whole entry): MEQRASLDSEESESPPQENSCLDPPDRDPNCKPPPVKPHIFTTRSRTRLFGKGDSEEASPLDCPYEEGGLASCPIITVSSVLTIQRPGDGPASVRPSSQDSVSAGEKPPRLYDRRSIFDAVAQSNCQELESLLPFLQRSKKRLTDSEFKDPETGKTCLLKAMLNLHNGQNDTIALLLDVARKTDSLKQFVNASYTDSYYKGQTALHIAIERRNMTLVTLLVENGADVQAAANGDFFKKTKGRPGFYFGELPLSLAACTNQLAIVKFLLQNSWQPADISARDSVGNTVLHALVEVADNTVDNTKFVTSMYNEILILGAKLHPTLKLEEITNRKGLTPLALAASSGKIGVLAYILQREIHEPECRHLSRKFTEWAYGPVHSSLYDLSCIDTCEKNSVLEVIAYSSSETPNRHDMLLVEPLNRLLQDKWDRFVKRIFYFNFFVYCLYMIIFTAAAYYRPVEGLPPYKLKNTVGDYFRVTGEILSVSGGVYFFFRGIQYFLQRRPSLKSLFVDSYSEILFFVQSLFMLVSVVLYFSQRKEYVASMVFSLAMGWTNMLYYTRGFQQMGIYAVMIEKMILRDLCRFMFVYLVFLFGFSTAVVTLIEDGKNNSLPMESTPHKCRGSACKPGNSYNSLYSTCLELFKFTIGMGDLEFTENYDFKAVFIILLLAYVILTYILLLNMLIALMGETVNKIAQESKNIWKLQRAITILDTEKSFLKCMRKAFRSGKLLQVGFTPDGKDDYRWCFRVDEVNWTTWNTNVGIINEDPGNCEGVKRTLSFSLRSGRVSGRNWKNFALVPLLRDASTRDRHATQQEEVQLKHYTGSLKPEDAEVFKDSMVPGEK
Transient receptor potential cation channel subfamily V member 1 (Rattus norvegicus), sequence (O35433 whole entry): as above

Cc1ccc(CC(CNC(=S)NCc2ccc(NS(C)(=O)=O)cc2)COC(=O)C(C)(C)C)cc1C (stereo unspecified)
Ki [1]: 0.0293 µM | Ki [2]: 0.067 µM

Cc1ccc(CC(CNC(=S)NCc2ccc(NC(=O)C(C)C)cc2)COC(=O)C(C)(C)C)cc1C (stereo unspecified)
Ki [1]: 2.6 µM | EC50 [3]: 1.14 µM

Cc1ccc(CC(CN/C(S)=N/Cc2ccc(NS(C)(=O)=O)cc2)COC(=O)c2ccccc2)cc1C (stereo unspecified)
EC50 [3]: 1.73 µM

Oc1cc2c(cc1O)CN(C(=S)NCCc1ccc(Cl)cc1)CCC2
NE [4]: inactive

COc1cc(CNC(=S)NCC(COC(=O)C(C)(C)C)Cc2ccc(C(C)(C)C)cc2)ccc1O (stereo unspecified)
NE [5]: inactive | EC50 [3]: 0.00283 µM

Cc1ccc(CC(CN/C(S)=N/Cc2ccc(NS(=O)(=O)C(C)C)cc2)COC(=O)C(C)(C)C)cc1C (stereo unspecified)
Ki [1]: 0.227 µM | EC50 [3]: 0.79 µM

CCCS(=O)(=O)Nc1ccc(C/N=C(\S)NCC(COC(=O)C(C)(C)C)Cc2ccc(C)c(C)c2)cc1 (stereo unspecified)
Ki [1]: 0.313 µM | Ki [2]: 0.94 µM

COc1cc(CNC(=S)NCC(COC(=O)c2ccccc2)Cc2ccc(C)c(C)c2)ccc1NS(C)(=O)=O (stereo unspecified)
Ki [1]: 0.148 µM | EC50 [3]: 0.166 µM

CC(C)(C)c1ccc(CC(CNC(=S)NCc2ccc(NS(C)(=O)=O)cc2)COC(=O)c2ccccc2)cc1 (stereo unspecified)
Ki [1]: 0.239 µM | EC50 [3]: 2.79 µM

CCS(=O)(=O)Nc1ccc(C/N=C(\S)NCC(COC(=O)C(C)(C)C)Cc2ccc(C)c(C)c2)cc1 (stereo unspecified)
Ki [1]: 0.108 µM | Ki [2]: 0.309 µM

Cc1ccc(CC(CNC(=S)NCc2ccc(NS(C)(=O)=O)c(F)c2)COC(=O)C(C)(C)C)cc1C (stereo unspecified)
Ki [1]: 0.054 µM | Ki [2]: 0.0078 µM

Cc1ccc(CC(CN/C(S)=N/Cc2ccc(NS(C)(=O)=O)cc2)COC(=O)C(C)(C)C)cc1C (stereo unspecified)
inhibition [6]: 7%

C=C(C)[C@]12C[C@@H](C)[C@@]34O[C@](Cc5ccccc5)(O[C@@H]1[C@@H]3C=C(COC(=O)Cc1ccc(O)c(OC)c1)C[C@]1(O)C(=O)C(C)=C[C@@H]41)O2 [RESINIFERATOXIN]
Ki [7]: 0.00013 µM

Cc1ccc(CC(CNC(=S)NCc2ccc(CNS(C)(=O)=O)cc2)COC(=O)C(C)(C)C)cc1C (stereo unspecified)
Ki [1]: 3 µM | EC50 [3]: 1.7 µM

COc1cc(C/N=C(\S)NCC(COC(=O)c2ccccc2)Cc2ccc(C(C)(C)C)cc2)ccc1NS(C)(=O)=O (stereo unspecified)
Ki [1]: 0.0772 µM | EC50 [3]: 0.252 µM

COc1cc(CNC(=O)CCCC/C=C/C(C)C)ccc1O
NE [5]: inactive

Cc1ccc(CC(CN/C(S)=N/Cc2ccc(NS(=O)(=O)c3ccccc3)cc2)COC(=O)C(C)(C)C)cc1C (stereo unspecified)
Ki [1]: 2.5 µM | NE [5]: inactive

Cc1ccc(CC(CN/C(S)=N/Cc2cccc(NS(C)(=O)=O)c2)COC(=O)C(C)(C)C)cc1C (stereo unspecified)
Ki [1]: 0.355 µM | EC50 [3]: 0.99 µM

COc1cc(CNC(=S)NCC(COC(=O)C(C)(C)C)Cc2ccc(C)c(C)c2)ccc1O (stereo unspecified)
NE [5]: inactive | EC50 [3]: 0.00197 µM

Cc1ccc(CC(CN/C(S)=N/Cc2ccc(NS(=O)(=O)C(F)(F)F)cc2)COC(=O)C(C)(C)C)cc1C (stereo unspecified)
inhibition [8]: 15.5% | NE [5]: inactive

CC(=O)Nc1ccc(CNC(=S)NCC(COC(=O)C(C)(C)C)Cc2ccc(C)c(C)c2)cc1 (stereo unspecified)
Ki [1]: 1.7 µM | EC50 [3]: 0.45 µM

CC(C)(C)C(=O)OCC(C/N=C(\S)NCc1ccc(NS(C)(=O)=O)cc1)Cc1ccc(C(C)(C)C)cc1 (stereo unspecified)
Ki [1]: 0.064 µM | Ki [2]: 0.086 µM

COc1cc(C/N=C(\S)NCC(COC(=O)C(C)(C)C)Cc2ccc(C)c(C)c2)ccc1NS(C)(=O)=O (stereo unspecified)
Ki [1]: 0.049 µM | EC50 [3]: 0.022 µM
